Reference: PubChem BioAssay AID652204 (Vanderbilt Specialized Chemistry Center, 2013)
The source made the active and inactive calls. How the calls were made is not given here.

Molecular target: Metabotropic glutamate receptor 4 (Rattus norvegicus) (UniProt P31423)
Assay: glutamate potency shift at rat mGlu4 – cell-based, CHO, Gqi5, Fluo4 calcium, selectivity assay for mGlu5 silent allosteric modulator project (AID 652204)
Details: CHO rmGlu4/Gqi5, Fluo4 calcium mobilization, glutamate CRC
In short: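 system = rat mGlu4/Gqi5 CHO cells | signal = Fluo4-AM calcium fluorescence, dye at 1 µM final | dosing = 10 µM compound, 1% DMSO | medium = HEPES-buffered HBSS with probenecid, pH 7.4 | reagent = glutamate, 9-point concentration series, 10 nM–1 mM final | schedule = 37 °C 60-min dye-loading, compound 20 s, glutamate 80 s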

Metabotropic glutamate receptor 4 (Rattus norvegicus), sequence (P31423 whole entry, looked up): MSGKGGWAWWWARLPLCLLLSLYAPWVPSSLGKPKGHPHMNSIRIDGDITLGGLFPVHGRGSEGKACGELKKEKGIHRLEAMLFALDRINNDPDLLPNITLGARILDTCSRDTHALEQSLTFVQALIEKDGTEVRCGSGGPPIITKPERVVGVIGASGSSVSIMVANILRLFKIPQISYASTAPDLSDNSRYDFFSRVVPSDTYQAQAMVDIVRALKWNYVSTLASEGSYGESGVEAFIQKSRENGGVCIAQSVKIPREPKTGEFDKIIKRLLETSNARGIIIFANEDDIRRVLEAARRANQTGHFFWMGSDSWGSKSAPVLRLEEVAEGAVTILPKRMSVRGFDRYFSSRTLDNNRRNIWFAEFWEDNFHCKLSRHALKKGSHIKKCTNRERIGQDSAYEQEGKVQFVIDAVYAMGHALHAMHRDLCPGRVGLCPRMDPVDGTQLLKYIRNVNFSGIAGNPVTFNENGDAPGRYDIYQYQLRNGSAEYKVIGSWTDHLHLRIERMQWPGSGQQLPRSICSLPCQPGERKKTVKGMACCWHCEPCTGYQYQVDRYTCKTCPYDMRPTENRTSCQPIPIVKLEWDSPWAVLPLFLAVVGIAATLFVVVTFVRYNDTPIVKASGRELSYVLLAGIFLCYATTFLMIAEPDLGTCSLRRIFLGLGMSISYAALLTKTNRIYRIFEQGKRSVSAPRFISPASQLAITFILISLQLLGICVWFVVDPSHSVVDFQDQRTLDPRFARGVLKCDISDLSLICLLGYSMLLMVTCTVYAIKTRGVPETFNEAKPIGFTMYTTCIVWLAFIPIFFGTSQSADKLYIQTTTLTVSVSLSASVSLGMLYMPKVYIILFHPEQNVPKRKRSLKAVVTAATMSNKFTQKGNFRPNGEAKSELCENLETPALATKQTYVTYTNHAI

glutamate EC50 in presence of 10 uM compound: inactive | fold shift (measured here: glutamate EC50 fold shift, at 10 µM): 1.23
SMILES: O=C(c1ccc(C#Cc2cccc(F)c2)cn1)N1CC2CC2C1 (configuration not stated)
